Calls of active or inactive are those of the source. The calls are words filed in the database; no cut-off is given here.
Key:
[1] = Cytotoxicity against human 8392B cells after 48 hrs by trypan blue exclusion assay; type: cell-based
Procedure, shortened: (§1)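 Human MV522 lung adenocarcinoma (target) and 8392 B-cell lymphoma/leukemia (nontarget) lines. Compounds were made as 1 mg/mL stocks in cell-culture-grade DMSO and diluted in sterile 10% DMSO/PBS just before addition. Cells were exposed continuously for 48 h, and controls received equal DMSO/PBS vehicle. Cell survival was scored at 48 h by trypan blue exclusion.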

[2] = Cytotoxicity against human MV522 cells after 48 hrs by trypan blue exclusion assay; type: functional, cell-based; settings: MV522, 48 h; procedure, shortened: as §1
[3] = Selectivity index, ratio of IC50 for human 8392B cells to IC50 for human MV522 cells; type: functional
MV522 = assay: In-vivo antitumor activity against human MV522 cells assessed as induction of tumor shrinkage in xenograft model at nontoxic dose; type: functional, cell-based

Row | SMILES | IC50 [1] | IC50 [2] | Ratio IC50 [3] | Activity (MV522)
1 | CC1=C(CO)C2=C(C)C3(CC3)[C@@](C)(O)C(=O)C2=C1 [IROFULVEN] | 76 nM | 170 nM |  | 
2 | CC1=C(CCCNS(=O)(=O)c2ccc(C)cc2)C2=C(C)C3(CC3)[C@@](C)(O)C(=O)C2=C1 |  | 580 nM |  | 
3 | CC1=C(CCCOC(=O)N2CCOCC2)C2=C(C)C3(CC3)[C@@](C)(O)C(=O)C2=C1 | 62200 nM |  |  | 
4 | CC1=C(CCCNC(=O)NCCO)C2=C(C)C3(CC3)[C@@](C)(O)C(=O)C2=C1 | > 2800 nM | < 80 nM | >35 | 
5 | CONC(=O)NCC1=C(C)C=C2C(=O)[C@](C)(O)C3(CC3)C(C)=C21 | > 9400 nM |  |  | 
6 | CC1=C(CCCNC(=O)N2CCC(N3CCCCC3)CC2)C2=C(C)C3(CC3)[C@@](C)(O)C(=O)C2=C1 | 9000 nM |  |  | 
7 | CC1=C(CCCOC(=O)NCCCl)C2=C(C)C3(CC3)[C@@](C)(O)C(=O)C2=C1 |  | 57 nM |  | 
8 | CC1=C(CNC(=O)NO)C2=C(C)C3(CC3)[C@@](C)(O)C(=O)C2=C1 | 9800 nM | 190 nM | >51 | 
9 | CC1=C(CNS(N)(=O)=O)C2=C(C)C3(CC3)[C@@](C)(O)C(=O)C2=C1 | > 9300 nM | 300 nM | >31 | 
10 | CC1=C(CCCNC(=O)NO)C2=C(C)C3(CC3)[C@@](C)(O)C(=O)C2=C1 | > 9000 nM |  |  | 
11 | CC1=C(CCCNS(=O)(=O)NO)C2=C(C)C3(CC3)[C@@](C)(O)C(=O)C2=C1 | 250 nM | 8 nM | 31 | 
12 | CC1=C(CNS(C)(=O)=O)C2=C(C)C3(CC3)[C@@](C)(O)C(=O)C2=C1 | > 9300 nM |  |  | 
13 | CC1=C(CNC(=O)NCCO)C2=C(C)C3(CC3)[C@@](C)(O)C(=O)C2=C1 | > 9000 nM | 190 nM | >47 | 
14 | CC1=C(CCCNS(N)(=O)=O)C2=C(C)C3(CC3)[C@@](C)(O)C(=O)C2=C1 | 54000 nM | 76 nM | 710 | Active
15 | CC1=C(CCCOC(=O)NCCO)C2=C(C)C3(CC3)[C@@](C)(O)C(=O)C2=C1 |  |  |  | Active
16 | CC1=C(CCCOC(=O)N2CCCCC2)C2=C(C)C3(CC3)[C@@](C)(O)C(=O)C2=C1 | 7100 nM | 1200 nM | 6 | 
17 | CC1=C(CNC(=O)NCCCl)C2=C(C)C3(CC3)[C@@](C)(O)C(=O)C2=C1 | > 8500 nM |  |  | 
18 | CC1=C(CCCNS(C)(=O)=O)C2=C(C)C3(CC3)[C@@](C)(O)C(=O)C2=C1 | 42000 nM | 280 nM | >150 | Active
